Source: ChEMBL document CHEMBL4665889, “Design, Synthesis, and Pharmacological Characterization of a Neutral, Non-Prodrug Thrombin Inhibitor with Good Oral Pharmacokinetics” (J Med Chem, 2020)
The source made the active and inactive calls. No cut-off for these calls is given here.

Tests used:
[1] = Inhibition of thrombin in dog plasma; assay type: cell-free; details: Canis lupus familiaris
[2] = Protein binding in human plasma; assay type: ADME, cell-free; details: read-out: PPB (converted)
[3] = Volume of distribution at steady state in Wistar Hannover rat at 0.3 to 0.5 mg/kg, iv by LC-MS/MS analysis; assay type: ADME, organism-based; details: in vivo, dose 0.3-0.5 mg/kg, time <=24 hrs, read-out: Vdss
Outline: (§1)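 Male Wistar Hannover rats, catheterized under isoflurane; one day later iv injection into lateral tail vein at 0.3 to 0.5 mg/kg in plasma containing 2% DMSO. Blood sampled via catheter from 0.033 to 24 h. Plasma precipitated with acetonitrile, analysed by LC-MS/MS (10 mM ammonium acetate pH 3.0/acetonitrile gradient). PK parameters calculated from plasma concentrations.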

[4] = biological target: T1, Nuclear receptor subfamily 1 group I member 2 (Homo sapiens, UniProt O75469); test: Activation of human PXR expressed in human HepG2 cells; assay type: ADME, cell-based
T1 sequence (O75469 whole entry): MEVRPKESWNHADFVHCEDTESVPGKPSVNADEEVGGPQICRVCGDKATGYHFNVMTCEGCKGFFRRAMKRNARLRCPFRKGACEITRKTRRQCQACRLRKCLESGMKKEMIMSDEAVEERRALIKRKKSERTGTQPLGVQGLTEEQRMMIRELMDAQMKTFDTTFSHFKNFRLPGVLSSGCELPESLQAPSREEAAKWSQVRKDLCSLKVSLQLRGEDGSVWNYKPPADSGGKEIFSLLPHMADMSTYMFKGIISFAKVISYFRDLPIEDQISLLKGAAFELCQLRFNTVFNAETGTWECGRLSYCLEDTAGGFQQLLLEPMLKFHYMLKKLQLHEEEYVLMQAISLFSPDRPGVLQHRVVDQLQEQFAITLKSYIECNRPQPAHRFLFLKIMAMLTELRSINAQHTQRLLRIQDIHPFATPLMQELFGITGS
Outline: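 HepG2 cells transiently co-transfected with human PXR and a luciferase reporter under the human CYP3A4 promoter, 48 h before readout. 24 h after seeding, 1:3 serial dilutions (2 nM to 50 μM, 0.5% DMSO) added. Luminescence normalized to rifampicin (100%) and DMSO (0%). MEC is the lowest concentration raising signal above 4-fold SD of DMSO background.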

[5] = tested on: Rattus norvegicus; test: Antithrombotic activity in HsdCpd:WU rat model of arteriovenous shunt model assessed as reduction in thrombus weight at 0.6 to 6 mg/kg/hr, iv; assay type: functional, organism-based; details: dose mg/kg/hr 0.6-6
Outline: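 Fasting male HsdCpd:WU rats, 300−350 g, anesthetized with Inactin (150−180 mg/kg). Jugular vein and carotid artery linked by a 10 cm PE 60 shunt. Shunt opened 20 min after iv bolus for 15 min; thrombus on nylon thread weighed.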

[6] = Blood clearance in Wistar Hannover rat at 0.3 to 0.5 mg/kg, iv by LC-MS/MS analysis; assay type: ADME, organism-based; details: whole blood, dose 0.3-0.5 mg/kg, time <=24 hrs; outline: as §1
[7] = biological target: Coagulation factor XI (Homo sapiens) (UniProt P03951); test: Inhibition of purified human plasma factor-11a up to 20 uM using Boc-Glu(OBzl)-Ala-Arg-AMC substrate incubated for 30 mins by fluorescence based assay; details: dose microM <=20, time 30.0 min
Sequence of Coagulation factor XI (Homo sapiens) (P03951 19-387 limits assumed): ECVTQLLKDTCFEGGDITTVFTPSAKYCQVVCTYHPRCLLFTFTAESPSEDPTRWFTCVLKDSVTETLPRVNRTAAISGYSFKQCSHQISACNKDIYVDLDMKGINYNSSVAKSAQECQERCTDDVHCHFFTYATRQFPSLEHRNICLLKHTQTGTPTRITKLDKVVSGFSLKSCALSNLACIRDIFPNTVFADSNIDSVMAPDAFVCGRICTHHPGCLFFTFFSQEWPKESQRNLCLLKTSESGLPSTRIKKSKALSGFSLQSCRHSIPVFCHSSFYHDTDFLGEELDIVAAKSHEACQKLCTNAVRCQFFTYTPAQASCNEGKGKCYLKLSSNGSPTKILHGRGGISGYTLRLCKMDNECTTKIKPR
Sequence of Coagulation factor XI (Homo sapiens) (P03951 388-625 limits assumed): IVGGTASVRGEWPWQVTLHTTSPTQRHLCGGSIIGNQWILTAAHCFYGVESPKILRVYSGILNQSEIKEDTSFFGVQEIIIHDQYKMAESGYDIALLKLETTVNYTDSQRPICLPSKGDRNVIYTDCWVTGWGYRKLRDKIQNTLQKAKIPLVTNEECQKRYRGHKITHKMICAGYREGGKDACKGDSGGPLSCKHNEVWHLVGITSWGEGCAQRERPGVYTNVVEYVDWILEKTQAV
Outline: (§2)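 Final levels: thrombin 0.02 nM; FXa 1.3 nM; FXIa 0.15 nM; plasmin 1.2 nM (substrate 50 μM); tPA 2 nM; kallikrein 0.2 nM; trypsin 0.1 nM; other AMC substrates 5 μM. FVIIa 0.5 pM coupled with tissue factor, factor X 12 nM, FXa substrate 50 μM.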

[8] = Permeability from apical to basolateral side in human Caco2 cells incubated for 2 hrs by LC-MS/MS analysis; assay type: ADME, cell-based; details: Caco-2
Outline: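 Caco-2 cells grown 15 d on 0.4 μm inserts, TEER ≥600 Ω. Compound (DMSO stock diluted 100-fold) in HBSS pH 7.4 with 10 mM HEPES and 20 mM glucose, added apically or basolaterally. Incubated 2 h at 37 °C and analysed by LC-MS/MS. Papp = (Vr/P0)·(1/S)·(P2/t); mean and SD.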

[9] = Tmax in orally dosed healthy human; assay type: ADME, organism-based; details: in vivo, po
[10] = Toxicity in HsdCpd:WU rat model of arteriovenous shunt model assessed as prolongation of bleeding time at 0.6 to 6 mg/kg/hr, iv; assay type: organism-based; details: in vivo, dose 0.6-6 mg/kg/hr
[11] = biological target: Prothrombin (Rattus norvegicus, UniProt P18292); test: Inhibition of thrombin in rat plasma; assay type: cell-free
[12] = MRT in Wistar Hannover rat at 0.3 to 0.5 mg/kg, iv by LC-MS/MS analysis; assay type: ADME, organism-based; details: in vivo, dose 0.3-0.5 mg/kg, time <=24 hrs; outline: as §1
[13] = biological target: T2, Coagulation factor VII (Homo sapiens) (UniProt P08709); test: Inhibition of purified human plasma factor-7a up to 20 uM incubated for 30 mins by fluorescence based based coupled protease reaction assay; details: dose microM <=20, time 30.0 min; outline: as §2
T2 sequence (whole entry): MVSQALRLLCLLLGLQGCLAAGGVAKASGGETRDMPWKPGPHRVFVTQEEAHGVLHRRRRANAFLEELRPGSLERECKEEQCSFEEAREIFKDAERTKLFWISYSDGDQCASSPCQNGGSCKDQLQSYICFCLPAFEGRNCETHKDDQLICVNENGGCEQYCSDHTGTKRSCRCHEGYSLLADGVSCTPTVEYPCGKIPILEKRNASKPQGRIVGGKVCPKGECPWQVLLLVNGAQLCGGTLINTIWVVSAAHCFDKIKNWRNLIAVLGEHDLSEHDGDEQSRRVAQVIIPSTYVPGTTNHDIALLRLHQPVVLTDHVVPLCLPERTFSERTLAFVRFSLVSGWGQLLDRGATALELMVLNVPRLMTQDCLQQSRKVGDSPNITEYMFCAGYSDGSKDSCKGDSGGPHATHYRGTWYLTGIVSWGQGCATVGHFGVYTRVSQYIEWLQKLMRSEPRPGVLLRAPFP

[14] = Clearance in Wistar rat hepatocytes at 1 uM incubated up to 90 mins by LC-MS/MS analysis; assay type: ADME, cell-based, Hepatocyte; details: Wistar
Outline: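 Fresh male Wistar rat hepatocytes, 1 × 10⁶ viable cells/mL, in Williams' medium E at 37 °C, pH 7.4, with 1 μM substrate and <1% acetonitrile. Samples at 2–90 min quenched in acetonitrile and analysed by LC-MS/MS.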

[15] = tested on: Plasma; test: Anticoagulation activity in human plasma assessed as drug level causing doubling of prothrombin time incubated for 3 mins; assay type: functional; details: 0.05 h
Outline: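 Citrated human plasma (0.11 M citrate 1:9, spun ~4000g 15 min) incubated with compound at 37 °C for 3 min. Clotting started with thromboplastin and time to coagulation recorded. Value is the concentration doubling clotting time (PT or aPTT).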

[16] = tested on: Rattus norvegicus; test: Antithrombotic activity in HsdCpd:WU rat thrombosis model with venous stasis assessed as reduction in thrombus weight at 1 to 10 mg/kg, po dosed 90 mins before thrombus induction measured after 15 mins; assay type: functional, organism-based; details: dose mg/kg 1-10, time 105.0 min
Outline: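 Anesthetized rats, n = 6−10 per dose group. Compound in PEG/water/glycerol or vehicle given by gavage 90 min before induction. Two loose sutures placed on vena cava below left renal vein; thromboplastin 0.5 mg/kg iv into femoral vein, sutures tied after 15 s. Segment removed 15 min later and thrombus weighed.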

IC50 [1]: 6.5 nM | fraction unbound [2]: 0.22 | Vd [3]: 3.5 L/kg | MEC [4]: 1.9 µM | clearance [6]: 51.7 mL/min/kg | inhibition [7]: inactive | Papp A→B at 2 h [8]: 13.1 ×10⁻⁶ cm/s | Tmax [9]: 45 min | IC50 [11]: 10 nM | MRT [12]: 72 min | inhibition [13]: inactive | CLhep predicted at 1 µM [14]: 31.7 mL/min/kg
SMILES: COc1cc(C(=O)N2C[C@H](C)OC[C@@H]2CCO)cc2nc(N[C@H](CF)c3cccc(Cl)c3)oc12
Activity [5]: Dose-dependent effect | fold change (FC) [10]: < 2 | 2PT [15]: 1.1 µM | Activity [16]: Dose-dependent effect
